Results: article PMC5061793 (British Journal of Clinical Pharmacology, 2016)
Entries after “also recorded” stand apart in the source; their conditions may differ.

Assays:
[1] = system: patients with mild-to-moderate probable AD; settings: cited from earlier work
[2] = Plasma pharmacokinetics after single rising oral doses of BI 409306; type: in vivo, human; settings: for AUC0–∞ ratio of tablet to solution: EM; for Cl F^−1: geometric mean (gCV%)
Summary of the method: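 Healthy males (21–50 y), CYP2C19-genotyped as homozygous EMs or PMs, given single oral doses after a ≥10 h fast: solution 0.5–5 mg, tablets 10–350 mg; PMs given 10 mg, then 100 mg tablet. Tablet/solution crossover at 5 and 50 mg. Plasma sampled −2 h to 24 h (48, 72 h if ≥10 mg). HPLC-MS/MS with isotope-labelled internal standard. Noncompartmental analysis; log-scale ANOVA for formulation and genotype.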

[3] = preclinical studies; cited from earlier work
rat hippocampal slices = settings: cited from earlier work
healthy male subjects = assay: Safety and tolerability; type: in vivo, human
Summary of the method: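 Randomized, double-blind, placebo-controlled single-dose escalation, 3:1 active:placebo (six and two per group). Males 21–50 y, BMI 18.5–29.9 kg m−2, CYP2C19 EMs or PMs, dosed four per day ≥1 h apart, ≥5 days between levels. Monitored AEs, laboratory tests, physical exam, vital signs, cardiac monitoring, 12-lead ECG and 16-item Bond–Lader 100 mm mood VAS. Investigators rated tolerability on a four-point scale. Descriptive statistics.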

[4] = Urinary excretion after single oral doses of BI 409306; type: in vivo, human; settings: for fe0–4: urine 0 h to 4 h, geometric mean (gCV%)
Summary of the method: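 Drug amounts were measured by HPLC-MS/MS, giving amounts and fractions excreted per interval. Dose proportionality of Ae0–4 was tested by linear regression in EMs and by a mixed-effects linear model in PMs, with a 95% CI on the slope.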

[5] = after administration of 50 mg tablets
[6] = dose levels of 10 mg and 100 mg
[7] = single oral dose 2 mg sol EM (n = 6)
[8] = single oral dose 5 mg sol EM (n = 6)
[9] = single oral dose 5 mg tab EM (n = 6)
[10] = single oral dose 10 mg tab EM (n = 6)
[11] = single oral dose 10 mg tab PM (n = 6)
[12] = single oral dose 50 mg sol EM (n = 8)
[13] = single oral dose 50 mg tab EM (n = 6)
[14] = single oral dose 100 mg tab EM (n = 5)
[15] = single oral dose 100 mg tab PM (n = 6)
[16] = single oral dose 200 mg tab EM (n = 6)
[17] = single oral dose 350 mg tab EM (n = 6)

SMILES: C[C@@H]1CN(Cc2ncccn2)C[C@H]1c1nc2c(cnn2C2CCOCC2)c(=O)[nH]1 [PF‐04447943, 6‐[(3S,4S)‐4‐methyl‐1‐(pyrimidin‐2‐ylmethyl)pyrrolidin‐3‐yl]‐1‐(tetrahydro‐2H‐pyran‐4‐yl)‐1,5‐dihydro‐4H‐pyrazolo[3,4‐d]pyrimidin‐4‐one]
- incidence of severe AEs [1]: comparable to that with placebo

SMILES: O=c1[nH]c(Cc2ccccn2)nc2c1cnn2C1CCOCC1 [BI 409306]
- AUC0–∞ ratio of tablet to solution ([2]; 5 mg dose, 90% CI: 87.6%, 111%): 98.5%
- ratio (CYP2C19 PM to EM) of Cmax ([2]; 10 mg dose, 90% CI: 125%, 401%): 224%
- ratio (CYP2C19 PM to EM) of AUC0–∞ ([2]; 10 mg dose, 90% CI: 291%, 843%): 496%
- AUC0–∞ ratio of tablet to solution ([2]; 50 mg dose, 90% CI: 59.6%, 119%): 84.2%
- ratio (CYP2C19 PM to EM) of Cmax ([2]; 100 mg dose, 90% CI: 124%, 421%): 228%
- ratio (CYP2C19 PM to EM) of AUC0–∞ ([2]; 100 mg dose, 90% CI: 254%, 677%): 415%
- reduction of gMean AUC, tablet versus oral solution [2, 5]: approximately 16%
- reduction of gMean Cmax, tablet versus oral solution [2, 5]: approximately 20%
- time following dose within which BI 409306 was eliminated ([2]; all DGs): ≤ 24 h
- AUC0–∞ in CYP2C19 PMs compared with EMs [2, 6]: 4.1–5.0 fold
- Cmax in CYP2C19 PMs compared with EMs [2, 6]: 2.2–2.3 fold
- Cl F^−1 ([2]; single oral dose 0.5 mg sol EM (n = 6)): 6770 (50.4) ml min^−1
- Cl F^−1 [2, 7]: 5130 (41.3) ml min^−1
- Cl F^−1 [2, 8]: 3490 (27.0) ml min^−1
- Cl F^−1 [2, 9]: 3540 (32.2) ml min^−1
- Cl F^−1 [2, 10]: 5580 (69.8) ml min^−1
- Cl F^−1 [2, 11]: 1120 (35.5) ml min^−1
- Cl F^−1 ([2]; single oral dose 25 mg tab EM (n = 6)): 3810 (49.4) ml min^−1
- Cl F^−1 [2, 12]: 4130 (42.9) ml min^−1
- Cl F^−1 [2, 13]: 4970 (82.0) ml min^−1
- Cl F^−1 [2, 14]: 3660 (68.5) ml min^−1
- Cl F^−1 [2, 15]: 882 (21.4) ml min^−1
- Cl F^−1 [2, 16]: 2730 (44.4) ml min^−1
- Cl F^−1 [2, 17]: 2350 (17.1) ml min^−1
- memory performance [3]: improved memory performance
- synaptic plasticity (LTP) (rat hippocampal slices): enhancement of LTP
- AE: Dizziness (healthy male subjects; 2 mg sol EM (n = 6)): 1 (16.7) n (%)
- AE: Gastrointestinal disorders (healthy male subjects; 2 mg sol EM (n = 6)): 1 (16.7) n (%)
- AE: Headache (healthy male subjects; 2 mg sol EM (n = 6)): 1 (16.7) n (%)
- AE: Nausea (healthy male subjects; 2 mg sol EM (n = 6)): 1 (16.7) n (%)
- AE: Nervous system disorders (healthy male subjects; 2 mg sol EM (n = 6)): 2 (33.3) n (%)
- AE: Headache (healthy male subjects; 5 mg tab EM (n = 6)): 1 (16.7) n (%)
- AE: Nervous system disorders (healthy male subjects; 5 mg tab EM (n = 6)): 1 (16.7) n (%)
- AE: Diarrhoea (healthy male subjects; 10 mg tab PM (n = 6)): 1 (16.7) n (%)
- AE: Gastrointestinal disorders (healthy male subjects; 10 mg tab PM (n = 6)): 1 (16.7) n (%)
- AE: Headache (healthy male subjects; 10 mg tab PM (n = 6)): 2 (33.3) n (%)
- AE: Nervous system disorders (healthy male subjects; 10 mg tab PM (n = 6)): 2 (33.3) n (%)
- AE: Cardiac disorders (healthy male subjects; 50 mg tab EM (n = 6)): 1 (16.7) n (%)
- AE: Extrasystoles (healthy male subjects; 50 mg tab EM (n = 6)): 1 (16.7) n (%)
- AE: Palpitations (healthy male subjects; 50 mg tab EM (n = 6)): 1 (16.7) n (%)
- AE: Chromatopsia (healthy male subjects; 100 mg tab PM (n = 6)): 1 (16.7) n (%)
- AE: Eye disorders (healthy male subjects; 100 mg tab PM (n = 6)): 2 (33.3) n (%)
- AE: Headache (healthy male subjects; 100 mg tab PM (n = 6)): 2 (33.3) n (%)
- AE: Nervous system disorders (healthy male subjects; 100 mg tab PM (n = 6)): 2 (33.3) n (%)
- AE: Photopsia (healthy male subjects; 100 mg tab PM (n = 6)): 1 (16.7) n (%)
- AE: Presyncope (healthy male subjects; 100 mg tab PM (n = 6)): 1 (16.7) n (%)
- AE: Headache (healthy male subjects; 200 mg tab EM (n = 6)): 1 (16.7) n (%)
- AE: Nervous system disorders (healthy male subjects; 200 mg tab EM (n = 6)): 2 (33.3) n (%)
- AE: Photophobia (healthy male subjects; 200 mg tab EM (n = 6)): 1 (16.7) n (%)
- AE: Photopsia (healthy male subjects; 200 mg tab EM (n = 6)): 2 (33.3) n (%)
- AE: Somnolence (healthy male subjects; 200 mg tab EM (n = 6)): 1 (16.7) n (%)
- AE: Blurred vision (healthy male subjects; 350 mg tab EM (n = 6)): 1 (16.7) n (%)
- AE: Cardiac disorders (healthy male subjects; 350 mg tab EM (n = 6)): 1 (16.7) n (%)
- AE: Chromatopsia (healthy male subjects; 350 mg tab EM (n = 6)): 1 (16.7) n (%)
- AE: Dry mouth (healthy male subjects; 350 mg tab EM (n = 6)): 1 (16.7) n (%)
- AE: Gastrointestinal disorders (healthy male subjects; 350 mg tab EM (n = 6)): 2 (33.3) n (%)
- AE: Nausea (healthy male subjects; 350 mg tab EM (n = 6)): 1 (16.7) n (%)
- AE: Nervous system disorders (healthy male subjects; 350 mg tab EM (n = 6)): 1 (16.7) n (%)
- AE: Photophobia (healthy male subjects; 350 mg tab EM (n = 6)): 1 (16.7) n (%)
- AE: Photopsia (healthy male subjects; 350 mg tab EM (n = 6)): 2 (33.3) n (%)
- AE: Sinus tachycardia (healthy male subjects; 350 mg tab EM (n = 6)): 1 (16.7) n (%)
- AE: Somnolence (healthy male subjects; 350 mg tab EM (n = 6)): 1 (16.7) n (%)
- dose up to which generally safe and well tolerated (healthy male subjects; CYP2C19 EM healthy male subjects): up to 350 mg
- subjects with headache (healthy male subjects; CYP2C19 EMs treated with BI 409306, all dose groups): three
- subjects with photophobia/increased sensitivity to light (healthy male subjects; CYP2C19 EMs, all dose groups): three
- subjects with photopsia/flashing lights (healthy male subjects; CYP2C19 EMs, all dose groups): five
- dose up to which generally safe and well tolerated (healthy male subjects; CYP2C19 PM healthy male subjects): up to 100 mg
- subjects with headache (healthy male subjects; CYP2C19 PMs treated with BI 409306 (10 mg and 100 mg)): four
- intensity of AEs (healthy male subjects; all AEs): mild to moderate
- B&L VAS scores: effects on mood, vigilance or stress levels (healthy male subjects; data not shown): no clinically relevant effects; also recorded: did not reveal any clinically relevant effects
- abnormalities in laboratory results, ECG findings or vital signs (healthy male subjects; exception: one episode of transient sinus tachycardia): No relevant abnormalities
- overall safety and tolerability (healthy male subjects; healthy male subjects, single rising doses): generally safe and well tolerated
- onset of nervous system and eye disorder AEs after administration (healthy male subjects; most frequently reported AEs): 20 to 30 min
- time within which AEs mostly resolved (healthy male subjects; nervous system and eye disorders): 1 to 2 h
- serious AEs (healthy male subjects; single doses 0.5–350 mg, EMs and PMs): No serious AEs occurred; also recorded: No serious AEs were reported
- highest (maximum) tolerated dose (healthy male subjects; single oral dose, CYP2C19 EMs): 350 mg
- urinary excretion of BI 409306 ([4]; CYP2C19 EMs): < 2 % of the dose
- dose proportionality exponent β of the power model for Ae0–4 ([4]; CYP2C19 EMs, entire dose range, 95% CI: 0.98, 1.12): 1.05
- urinary excretion of BI 409306 ([4]; CYP2C19 PMs): up to 2.68 % of the dose
- fe0–4 [4, 7]: 0.483 (46.5) %
- fe0–4 [4, 8]: 0.583 (26.0) %
- fe0–4 [4, 9]: 0.611 (24.2) %
- fe0–4 [4, 10]: 0.461 (60.2) %
- fe0–4 [4, 11]: 1.30 (14.3) %
- fe0–4 [4, 12]: 0.594 (48.1) %
- fe0–4 [4, 13]: 0.523 (56.9) %
- fe0–4 [4, 14]: 0.597 (53.0) %
- fe0–4 [4, 15]: 1.78 (23.3) %
- fe0–4 [4, 16]: 0.676 (48.8) %
- fe0–4 [4, 17]: 0.786 (24.0) %
